Series [1] relates to BM4-5 FEO (genotype 1b) replicon. Kind of series: Synergy of 1,25. The class given is cell-based, hepatitis C virus.
A further series concerns HCV core protein. Put plainly: HCV core protein immunoblot in JC1-Luc2a electroporated Huh7.5.1 cells. The class given is cell-based, hepatitis C virus. To be noted: 10 μM 1,25(OH)2D3, 10 IU/mL IFN-α, 72 hours, compared to untreated cells. An outline of the steps:
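Huh7.5.1 cells electroporated with JC1-Luc2a were incubated for 72 h without drug, with 10 µM 1,25(OH)2D3, with 10 IU/mL IFN-α, or with both. Confluent plates were trypsinized, counted and lysed in equal RIPA volumes. Each condition was run in triplicate. Lysates were run on 12% Bis-Tris SDS-PAGE and transferred to nitrocellulose. Core (anti-core, epitope aa 7-50) and β-actin were detected with goat anti-mouse IgG, and band density was quantified.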

In series [2] the test system is JC1-Luc2a (electroporation). Put plainly: JC1-Luc2a transfected. Conditions: Hepatitis C virus. Format: cell-based.
The test system of series [3] is Huh7.5.1 cells. Put plainly: in vitro. Conditions: human, 120 h. Format: cell-based.
A short description of a further series: in vitro. Format: cell-based. To be noted: human, CC50 μM (±S.D).
Series [4] concerns HCV infected Huh7.5.1 cells. Kind of series: RT-qPCR of selected genes in HCV infected cells. The class given is cell-based, human. To be noted: 10 μM, over IFN-α treated cells (p=0.032). The method, boiled down:
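HCV-infected Huh7.5.1 cells were prepared as for the microarray and treated for 6 or 72 h with 1,25(OH)2D3 (4 or 10 µM) and IFN-α (1 or 10 IU/mL), alone or combined. Cultures were run in triplicate. RNA was reverse-transcribed and measured by TaqMan RT-qPCR in duplicate reactions, normalized to GAPDH. Fold change versus untreated infected culture was calculated by 2^-ΔΔCt. Means with 1 standard deviation were compared by Student t-test.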

Series [5] deals with Huh7.5.1 cells. Kind of series: Microarray gene expression. The class given is cell-based, human. The method, boiled down: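 Huh7.5.1 cells were JC1-Luc2a-transfected or mock-transfected, cultured 4 days, then plated. 1,25(OH)2D3 was added at staggered times to give 6, 12, 24, 72 or 120 h exposures, with RNA harvested at 120 h (day 9). Biotinylated cRNA (250 ng total RNA input; 750 ng hybridized) was run on HumanHT-12 v4 chips, 18-20 h at 58°C, with Cy3 detection. Data were LOESS-normalized and compared against uninfected untreated cells.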

The test system of another series is JC1-Luc2a (infection). Kind of series: JC1-Luc2a infectious virus luciferase assay. The class given is cell-based. To be noted: Hepatitis C virus.
For another series, the system named is HCV. Conditions: ref 23 (Matsumura et al.); cited from earlier work.
In series [6] the test system is full-length genotype 1b replicon. To be noted: ref 20 (Yano et al.); cited from earlier work.
The next series relates to HCV genotype 1 patients. Conditions: supplemented group, HCV genotype 1, PEG-IFN/RBV; controls 42%, P<0.001; cited from earlier work.

pEC50: −log10 of the molar value.

Consider `C=C1/C(=C\C=C2/CCC[C@]3(C)[C@@H]([C@H](C)CCCC(C)(C)O)CC[C@@H]23)C[C@@H](O)C[C@@H]1O` [1,25(OH)2D3, 1,25-dihydroxyvitamin D3], for which the pEC50 in series [1] (Hepatitis C virus, GETYPE1B, BM4-5, read-out: EC50 (used for synergy dosing)) is 6.00; in [2] (72 h) it was 5.53; in series [2] (120 h), 5.53; in the series on JC1-Luc2a (infection) (72 h), 5.92; with JC1-Luc2a (infection) (120 h), 5.97. For the same molecule, in the series on HCV core protein, the “HCV core protein expression by immunoblot” value is “Mild reduction”. This molecule also yielded a CC50 in the series with Huh7.5.1 cells [3] of 22.8 µM. In “in vitro”, this molecule came in with a CC50 at 72 h of 17.3 µM. For the same molecule, in series [4], the “HIF1a mRNA expression, RT-qPCR” value is reported as “up-regulation”. For the same molecule, the HIF1a expression entry with Huh7.5.1 cells [5] (HCV naïve cells) is given as “strongly up regulated”. The GPR37 expression entry with Huh7.5.1 cells [5] (progressive in vitro exposure) is recorded as “markedly up regulated”. Also, in the series on Huh7.5.1 cells [5] (shortly after treatment), the CCL20 gene expression result is reported as “higher gene expression”. Besides, the SLC30A10 expression entry in the series on Huh7.5.1 cells [5] (uninfected and infected cells) is “increased”.
Take `C=C1CC[C@H](O)C/C1=C/C=C1\CCC[C@]2(C)[C@@H]([C@H](C)CCCC(C)(C)O)CC[C@@H]12` [25(OH) D3]: in the series with HCV, the “Inhibition of HCV in culture (in words)” value is “inhibited HCV in culture”.
`C=C1CC[C@H](O)C/C1=C/C=C1\CCC[C@]2(C)[C@@H]([C@H](C)/C=C/[C@H](C)C(C)C)CC[C@@H]12` [Vitamin D2]: the pEC50 in [2] (72 h) was 4.73; in series [2] (120 h) it was 4.67; in the series on JC1-Luc2a (infection) (72 h), 5.24; in the series on JC1-Luc2a (infection) (120 h), 5.36. In the series with Huh7.5.1 cells [3], this molecule came in with a CC50 of 41.9 µM. This molecule also yielded a CC50 at 72 h in “in vitro” of 53.9 µM. Besides, in [6], the “EC50, inhibition of HCV RNA replication” value was 1.6 mg/L.
Turning to `C=C1CC[C@H](O)C/C1=C/C=C1\CCC[C@]2(C)[C@@H]([C@H](C)CCCC(C)C)CC[C@@H]12` [Vitamin D3], the pEC50 in series [2] (72 h) was 4.89; in [2] (120 h), 4.90; in the series with JC1-Luc2a (infection) (72 h), 5.46; in the series on JC1-Luc2a (infection) (120 h), 5.56. For the same molecule, half-maximal cytotoxicity with Huh7.5.1 cells [3] (CC50) was put at 54.9 µM. Also, the CC50 at 72 h in the series “in vitro” worked out at 50.3 µM.
On to `C=C1CC[C@H](O)C/C1=C/C=C1\CCC[C@]2(C)[C@@H]([C@H](C)/C=C/[C@H](C)C(C)C)CC[C@@H]12` [vitamin D], for which the SVR rate in the series with HCV genotype 1 patients is 86%.
With IFN-α, in [1] (BM4-5 FEO genotype 1b replicon), the “EC50 (used for synergy dosing)” value is reported as 1 IU/mL. Further, in the series with HCV core protein, the “HCV core protein expression by immunoblot” value is given as “Mild reduction”.

The term pEC50 denotes the negative decadic logarithm of the EC50, by convention in mol/L. What is called CC50 is the concentration that lowers cell viability or growth by half. Read a high CC50 as better tolerance by the cells.

The values above are taken from publication PMC4651454 (Journal of virology & antiviral research, 2014).
